Measured values taken from ChEMBL document CHEMBL2413003, “3-Carboxamido-5-aryl-isoxazoles as new CB2 agonists for the treatment of colitis” (Bioorg Med Chem, 2013).
Activity calls are given as the source filed them. The calls are words filed in the database; no cut-off is given here.

Tests used:
Cannabinoid receptor 2 [1] = target: T1, Cannabinoid receptor 2 (Homo sapiens, UniProt P34972); experiment: Displacement of [3H]-CP55,940 from human CB2 receptor expressed in CHO membranes after 1 hr by liquid scintillation counting; format: cell membranes
T1 sequence (P34972 whole entry): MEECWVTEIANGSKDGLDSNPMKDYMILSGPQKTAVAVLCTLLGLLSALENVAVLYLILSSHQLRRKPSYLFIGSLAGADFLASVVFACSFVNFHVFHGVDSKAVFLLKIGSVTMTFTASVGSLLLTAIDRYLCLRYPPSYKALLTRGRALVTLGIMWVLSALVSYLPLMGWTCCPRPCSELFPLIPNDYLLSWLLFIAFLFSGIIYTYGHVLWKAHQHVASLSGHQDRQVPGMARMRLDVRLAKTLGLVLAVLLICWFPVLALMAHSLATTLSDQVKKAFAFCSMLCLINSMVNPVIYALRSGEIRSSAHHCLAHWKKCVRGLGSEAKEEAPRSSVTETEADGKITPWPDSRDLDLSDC
Method in brief: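 0.5 nM [3H]-CP-55,940 on 6 µg hCB2-CHO membranes in 20 mM Hepes, 5 mM MgCl2, 1 mM EDTA, 0.3% BSA, pH 7.4, 1 h at 30 °C. Filtered over GF/C and counted by scintillation. Nonspecific binding with 5 µM (R)-(+)-WIN 55,212-2; DMSO <0.1%. Screened first at 10 µM; Ki by nonlinear regression of competition curves where displacement >60%; ≥4 experiments in duplicate.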

Cannabinoid receptor 2 [2] = target: T1, Cannabinoid receptor 2; experiment: Agonist activity at human CB2 receptor expressed in CHO membranes assessed as [35S]-GTPgammaS binding after 1 hr; format: functional, cell membranes
Method in brief: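 hCB2-CHO membranes (10 µg protein) in 20 mM Hepes, 10 mM MgCl2, 100 mM NaCl, 0.1% BSA, pH 7.4, with 30 µM GDP. Started with 0.1 nM [35S]-GTPγS (final) and run 1 h at 30 °C, then filtered and counted. Nonspecific binding taken with 100 µM Gpp(NH)p; basal activity set at 100%. EC50 and Emax by nonlinear regression, ≥4 experiments in duplicate.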

Homo sapiens = species on record: Homo sapiens; experiment: Selectivity ratio of Ki for human CB1 receptor expressed in CHO membranes to Ki for human CB2 receptor expressed in CHO membranes; format: cell membranes
HT-29 = experiment: Antiproliferative activity against human HT-29 cells at 10 uM after 72 hrs by MTS assay; format: cell-based; conditions: ht-29, 72 h
Method in brief: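 HT29 cells grown in DMEM-Glutamax with 10% FBS and penicillin/streptomycin, 37 °C, 5% CO2. Plated at 3000 cells/well in triplicate, left 24 h, then exposed to 10 µM compound (<0.1% DMSO) for 72 h. Growth read by colorimetric MTS reduction to formazan, given as % proliferation inhibition; ≥4 experiments in duplicate.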

Cannabinoid receptor 1 = Cannabinoid receptor 1 (Homo sapiens, UniProt P21554); experiment: Displacement of [3H]-SR141716A from human CB1 receptor expressed in CHO membranes after 1 hr by liquid scintillation counting; format: cell membranes
Cannabinoid receptor 1, sequence (P21554 whole entry, looked up): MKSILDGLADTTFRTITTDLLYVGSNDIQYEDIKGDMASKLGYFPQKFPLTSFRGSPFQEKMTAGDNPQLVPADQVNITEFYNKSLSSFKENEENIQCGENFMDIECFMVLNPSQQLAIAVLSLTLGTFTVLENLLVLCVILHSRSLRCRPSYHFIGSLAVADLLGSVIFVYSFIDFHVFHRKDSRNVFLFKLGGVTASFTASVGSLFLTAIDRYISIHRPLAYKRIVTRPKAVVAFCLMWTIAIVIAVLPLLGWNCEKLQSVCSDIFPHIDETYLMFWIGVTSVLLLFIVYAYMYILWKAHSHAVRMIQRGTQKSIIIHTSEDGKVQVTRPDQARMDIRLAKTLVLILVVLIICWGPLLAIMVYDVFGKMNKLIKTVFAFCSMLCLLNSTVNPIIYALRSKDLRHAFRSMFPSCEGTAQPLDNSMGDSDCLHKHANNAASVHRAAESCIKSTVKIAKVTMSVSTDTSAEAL

Mus musculus [3] = experiment: Toxicity in DSS-induced acute colitis C57/Bl6 mouse model assessed as rovert reactions at 10 mg/kg, ip qd for 7 days measured after 7 days; format: organism-based; parameters: dose 10 mg/kg, route intraperitoneal; conditions: in vivo, 168 h
Mus musculus [4] = experiment: Anticolitis activity in DSS-induced acute colitis C57/Bl6 mouse model assessed as reduction in ratio of Kc mRNA to POLR2A mRNA level at 10 mg/kg, ip qd for 7 days measured after 7 days by RT-PCR analysis (reference value: 68.9 +/-9.8 no unit ); format: functional; conditions: route intraperitoneal
Mus musculus [5] = experiment: Anticolitis activity in DSS-induced acute colitis C57/Bl6 mouse model assessed as reduction in ratio of IL-1beta mRNA to POLR2A mRNA level at 10 mg/kg, ip qd for 7 days measured after 7 days by RT-PCR analysis (reference value: 105.1 +/-17.0 no unit ); format: functional; conditions: route intraperitoneal
Mus musculus [6] = experiment: Anticolitis activity in DSS-induced acute colitis C57/Bl6 mouse model assessed as effect on TNF-alpha levels at 10 mg/kg, ip qd for 7 days measured after 7 days by RT-PCR analysis relative to vehicle-treated control; format: functional, organism-based; parameters: dose 10 mg/kg
Mus musculus [7] = experiment: Anticolitis activity in DSS-induced acute colitis C57/Bl6 mouse model assessed as reduction in colon inflammation at 10 mg/kg, ip qd for 7 days measured after 7 days by histological analysis relative to vehicle-treated control; format: functional, organism-based; parameters: dose 10 mg/kg
Method in brief: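 In DSS-colitic male C57BL6 mice given 10 mg/kg ip daily for 7 days in cyclodextrin vehicle, May-Grünwald-Giemsa-stained distal colon sections were scored for inflammatory infiltrate (0–3) and tissue damage (0–3), n = 10.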

Mus musculus [8] = experiment: Anticolitis activity in DSS-induced acute colitis C57/Bl6 mouse model assessed as increase in colon length at 10 mg/kg, ip qd for 7 days measured after 7 days (reference value: 4.6 +/- 0.2 cm); format: functional; conditions: route intraperitoneal
Mus musculus [9] = experiment: Anticolitis activity in DSS-induced acute colitis C57/Bl6 mouse model assessed as reduction in disease activity index at 10 mg/kg, ip qd for 7 days measured after 7 days relative to vehicle-treated control; format: functional, organism-based; parameters: dose 10 mg/kg
Mus musculus [10] = experiment: Anticolitis activity in DSS-induced acute colitis C57/Bl6 mouse model assessed as change in body weight at 10 mg/kg, ip qd for 7 days measured after 7 days (reference value: 83.1 +/- 2.2 %); format: functional; conditions: route intraperitoneal

Compound | Ki (Cannabinoid receptor 2 [1]) [nM] | EC50 (Cannabinoid receptor 2 [2]) [nM] | Ratio Ki (Homo sapiens) | Activity (HT-29) [%] | Ki (Cannabinoid receptor 1) [nM] | further results
O=C(NCC12CC3CC(CC(C3)C1)C2)c1cc(-c2ccccc2)on1 | > 1000 | – | – | – | – | –
CCCCCCCOc1ccccc1-c1cc(C(=O)NC23CC4CC(CC(C4)C2)C3)no1 | > 1000 | – | – | – | – | –
CCCCCCOc1ccccc1-c1cc(C(=O)NC23CC4CC(CC(C4)C2)C3)no1 | 30.5 | 3.4 | > 98 | 17 | > 3000 | –
CCCCCOc1ccccc1-c1cc(C(=O)NN2CCCCC2)no1 | 600 | – | – | – | – | –
O=C(NC12CC3CC(CC(C3)C1)C2)c1cc(-c2ccccc2)on1 | > 1000 | – | – | – | – | –
CCCCCOc1ccccc1-c1cc(C(=O)NC2CCCCC2)no1 | 22.8 | 1.9 | > 131 | 37 | > 3000 | –
CCCOc1ccccc1-c1cc(C(=O)NC23CC4CC(CC(C4)C2)C3)no1 | 79.6 | 2.21 | > 12 | 8 | > 1000 | –
CCCCCOc1ccccc1-c1cc(C(=O)Nc2cccc3ccccc23)no1 | > 1000 | – | – | – | – | –
CCOc1ccccc1-c1cc(C(=O)NC23CC4CC(CC(C4)C2)C3)no1 | > 1000 | – | – | – | – | –
CCCCCOc1ccccc1-c1cc(C(=O)NC2CC2)no1 | > 1000 | – | – | – | – | –
CCCCCOc1ccccc1-c1cc(C(=O)NC2CCC2)no1 | 412 | 4.4 | > 2 | 46 | > 1000 | –
O=C(NC1C2CC3CC(C2)CC1C3)c1cc(-c2ccccc2)on1 (stereo unspecified) | > 1000 | – | – | – | – | –
COc1ccccc1-c1cc(C(=O)NC23CC4CC(CC(C4)C2)C3)no1 | 70.1 | 2.56 | > 42 | – | > 3000 | –
CCCCCOc1ccccc1-c1cc(C(=O)NC2CCCCCC2)no1 | 60.8 | 11.1 | > 49 | 34 | > 3000 | Activity (Mus musculus [3]): Non-toxic; Ratio (Mus musculus [4]): 12.3; Ratio (Mus musculus [5]): 13.2; Activity (Mus musculus [6]): inactive; Activity (Mus musculus [7]): Active; Activity (Mus musculus [8]): 5.4 cm; Activity (Mus musculus [9]): Active; Activity (Mus musculus [10]): 91.8%
CCCCCOc1ccccc1-c1cc(C(=O)Nc2ccccc2)no1 | > 1000 | – | – | – | – | –
CCCCCOc1cccc(-c2cc(C(=O)NC34CC5CC(CC(C5)C3)C4)no2)c1 | > 1000 | – | – | – | – | –
CCCCCOc1ccccc1-c1cc(C(=O)NC2CCCC2)no1 | 60.9 | 2.1 | > 16 | 13 | > 1000 | –
CCCCCOc1ccccc1-c1cc(C(=O)Nc2nnc(C)s2)no1 | > 3000 | – | – | – | – | –
CCCCOc1ccccc1-c1cc(C(=O)NC23CC4CC(CC(C4)C2)C3)no1 | 369 | 2.88 | > 8 | 2 | > 3000 | –
CCCCCOc1ccccc1-c1cc(C(=O)NCc2ccccc2)no1 | > 3000 | – | – | – | – | –
CCCCCOc1ccccc1-c1cc(C(=O)NC23CC4CC(CC(C4)C2)C3)no1 | 36 | 2.9 | > 83 | 0 | > 3000 | –
CCCCCCCCOc1ccccc1-c1cc(C(=O)NC23CC4CC(CC(C4)C2)C3)no1 | > 1000 | – | – | – | – | –
CCCCCOc1ccccc1-c1cc(C(=O)NC23CC4CC(CC2C4)C3)no1 | 9 | 4.8 | > 111 | 20 | > 1000 | Activity (Mus musculus [3]): Non-toxic; Ratio (Mus musculus [4]): 11.5; Ratio (Mus musculus [5]): 19.9; Activity (Mus musculus [6]): inactive; Activity (Mus musculus [7]): Active; Activity (Mus musculus [8]): 5.6 cm; Activity (Mus musculus [9]): Active; Activity (Mus musculus [10]): 92.8%
CCCCCOc1ccccc1-c1cc(C(=O)NC2CCCCCCC2)no1 | 73.5 | 1.8 | > 40 | 17 | > 3000 | –
CCCCCOc1ccccc1-c1cc(C(=O)NC2C3CC4CC(C3)CC2C4)no1 (stereo unspecified) | 60.1 | 14.8 | > 49 | 0 | > 3000 | –
CCCCCOc1ccc(-c2cc(C(=O)NC34CC5CC(CC(C5)C3)C4)no2)cc1 | > 1000 | – | – | – | – | –
CCCCCOc1ccccc1-c1cc(C(=O)N(CC(C)C)CC(C)C)no1 | 22.1 | – | – | – | 33 | –
